Converted amounts (≈) assume the structure as drawn. The source made the active and inactive calls. The rule behind the calls is not given here.
How the values were obtained:
Erythrocyte = test: Hemolytic activity in sheep erythrocytes at 32 ug/ml incubated for 1 hr; format: toxicity, cell-based, Ovis aries; details: dose 32 µg/ml
Summary of the method: (§1)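 4% sheep erythrocytes mixed 1:1 with twofold serial compound dilutions in PBS, incubated stationary 1 h at 37 °C, then centrifuged at 500g for 5 min. Supernatant A540 is measured and percent hemolysis is calculated relative to DMSO vehicle (0%) and Triton X-100 (100%). Triplicate, mean ± SD.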

Staphylococcus aureus [1] = test: Antibacterial activity against methicillin resistant Staphylococcus aureus FPR3757 assessed as inhibition of bacterial growth incubated for 24 hrs by CLSI based method; format: functional; details: read-out: MIC100
Summary of the method: (§2)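 It was mixed 1:1 with twofold serial compound dilutions and incubated stationary at 37 °C for 24 h. MIC was the lowest concentration giving complete inhibition of observable growth, with an oxacillin control.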

[2] = system: Staphylococcus epidermidis; test: Antibacterial activity against Staphylococcus epidermidis NIF104008 assessed as inhibition of bacterial growth incubated for 24 hrs by CLSI based method; format: functional
Summary of the method: (§3)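 Broth microdilution per CLSI. Equal volume of twofold serial compound dilutions added. Incubated stationary at 37 °C for 24 h. MIC taken as lowest concentration giving complete inhibition of visible growth. Oxacillin control for Gram-positives, ceftriaxone for Gram-negatives.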

Cell membrane [3] = test: Induction of cell membrane damage in Staphylococcus aureus USA300 assessed as mesosome-like membrane inclusions at 1 times MIC measured after 1 hrs by TEM analysis
Summary of the method: (§4)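 Fixed in glutaraldehyde/paraformaldehyde in cacodylate pH 7.4, post-fixed with osmium tetroxide, stained with uranyl acetate, resin-embedded, thin-sectioned and imaged by TEM.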

Enterococcus faecalis [4] = test: Antibacterial activity against Enterococcus faecalis DHMC #1 assessed as inhibition of bacterial growth incubated for 24 hrs by CLSI based method; format: functional; summary of the method: as §3
Escherichia coli = test: Antibacterial activity against Escherichia coli DHMC-1 assessed as inhibition of bacterial growth incubated for 24 hrs by CLSI based method; format: functional; summary of the method: as §3
Staphylococcus aureus [5] = test: Antibacterial activity against methicillin resistant Staphylococcus aureus FPR3757 assessed as inhibition of bacterial growth incubated for 24 hrs in presence of 10% FBS by CLSI based method; format: functional
Summary of the method: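 CLSI broth microdilution against MRSA FPR3757 (USA300) in Mueller–Hinton broth supplemented with 10% serum (fetal bovine or mouse). Inoculum 10⁶ CFU/mL with twofold serial compound dilutions, stationary incubation at 37 °C for 24 h. MIC read as lowest concentration with complete inhibition of visible growth.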

[6] = Protein binding in human plasma at […] incubated for 4 hrs under shaking condition by LC-MS/MS based equilibrium dialysis method; format: ADME, cell-free
Summary of the method: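 Rapid equilibrium dialysis (8k MWCO). Compound is spiked into human plasma at 10 μg/mL and dialysed against DPBS pH 7.4 with shaking for 4 h at 37 °C. Matrices are matched, proteins precipitated with methanol containing internal standard, and both chambers quantified by LC-MS/MS against a calibration curve. Percent free and bound are calculated from chamber concentrations.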

Klebsiella pneumoniae = test: Antibacterial activity against Klebsiella pneumoniae 7117 assessed as inhibition of bacterial growth incubated for 24 hrs by CLSI based method; format: functional; summary of the method: as §3
Cell membrane [7] = test: Induction of cell membrane damage in Staphylococcus aureus USA300 assessed as bulging of the septum at 1 times MIC measured after 1 hrs by TEM analysis; summary of the method: as §4
Staphylococcus aureus [8] = test: Antibacterial activity against community-associated methicillin-resistant Staphylococcus aureus USA300 FPR3757 assessed as inhibition of bacterial growth incubated for 24 hrs by CLSI based method; format: functional; summary of the method: as §2
Staphylococcus aureus [9] = test: microbe, parasite or virus in culture; details: USA300 FPR3757, 24 h
Cell membrane [10] = test: Induction of cell membrane damage in Staphylococcus aureus USA300 assessed as cross-wall-septum formation with reduced splitting at 1 times MIC measured after 10 mins by TEM analysis; format: subcellular
Staphylococcus aureus [11] = test: Antibacterial activity against methicillin-resistant Staphylococcus aureus MW2 assessed as inhibition of bacterial growth incubated for 24 hrs by CLSI based method; format: functional; summary of the method: as §3
Candida albicans = test: Antifungal activity against Candida albicans SC5314 assessed as inhibition of bacterial growth incubated for 24 hrs by CLSI based method; format: functional
Summary of the method: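 Broth microdilution per CLSI. It is mixed 1:1 with twofold serial compound dilutions and incubated stationary at 35 °C for 24 h. MIC is read as the lowest concentration with no observable growth.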

Vero [12] = test: Cytotoxicity against African green monkey Vero cells assessed as increase in LDH release at 0.47 to 30 uM incubated for 24 hrs; format: toxicity, cell-based; details: chlorocebus sabaeus, dose 0.47-30 µM
Summary of the method: (§5)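 Confluent Vero cells (maintained in RPMI 1640 + 10% FBS, 37 °C, 5% CO2) exposed to compound at 0.47–30 μM (twofold dilutions) in serum-free medium for 24 h at 37 °C. LDH in supernatant is measured colorimetrically at 490 nm and expressed as percent of 2% detergent positive control.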

Staphylococcus aureus [13] = test: Antibacterial activity against methicillin-resistant Staphylococcus aureus COL assessed as inhibition of bacterial growth incubated for 24 hrs by CLSI based method; format: functional; summary of the method: as §3
Staphylococcus aureus [14] = test: Antibacterial activity against methicillin-resistant Staphylococcus aureus N315 assessed as inhibition of bacterial growth incubated for 24 hrs by CLSI based method; format: functional; summary of the method: as §3
Enterobacter cloacae = test: Antibacterial activity against Enterobacter cloacae ND-21 assessed as inhibition of bacterial growth incubated for 24 hrs by CLSI based method; format: functional; summary of the method: as §3
[15] = system: Staphylococcus epidermidis; test: Antibacterial activity against Staphylococcus epidermidis NIF104003 assessed as inhibition of bacterial growth incubated for 24 hrs by CLSI based method; format: functional; summary of the method: as §3
Cell membrane [16] = test: Induction of cell membrane damage in Staphylococcus aureus USA300 assessed as membrane wrinkling at 1 times MIC measured after 1 hrs by TEM analysis; summary of the method: as §4
Staphylococcus aureus [17] = test: Antibacterial activity against methicillin-resistant Staphylococcus aureus NRS71 assessed as inhibition of bacterial growth incubated for 24 hrs by CLSI based method; format: functional; summary of the method: as §3
Enterococcus faecium [18] = test: Antibacterial activity against Enterococcus faecium ATCC19579 assessed as inhibition of bacterial growth incubated for 24 hrs by CLSI based method; format: functional; summary of the method: as §3
Enterococcus faecalis [19] = test: Antibacterial activity against Enterococcus faecalis ATCC700802 assessed as inhibition of bacterial growth incubated for 24 hrs by CLSI based method; format: functional; summary of the method: as §3
Vero [20] = test: Cytotoxicity against African green monkey Vero cells assessed as increase in LDH release at 30 uM incubated for 24 hrs relative to control; format: toxicity, cell-based; details: chlorocebus sabaeus; summary of the method: as §5
Enterococcus faecium [21] = test: Antibacterial activity against Enterococcus faecium DHMC #1 assessed as inhibition of bacterial growth incubated for 24 hrs by CLSI based method; format: functional; summary of the method: as §3
[22] = Cytotoxicity against sheep erythrocytes assessed as reduction in cell viability; format: toxicity, cell-based, Ovis aries, Erythrocyte; summary of the method: as §1
[23] = Therapeutic index, ratio of CC50 for Cytotoxicity against sheep erythrocytes to MIC for antibacterial activity against methicillin resistant Staphylococcus aureus FPR3757; format: toxicity
Summary of the method: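 Ratio of erythrocyte CC50 to MRSA FPR3757 MIC. For hemolysis, 4% washed sheep erythrocytes were mixed 1:1 with twofold compound dilutions in PBS and incubated 1 h at 37 °C. Supernatant A540 was read after centrifugation and normalized between DMSO and Triton X-100 (100% lysis). Triplicates. Highest concentration tested: 32 μg/mL.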

Fc1cc2nc(C(F)(F)F)cc(Nc3ccc(C(F)(F)F)cn3)c2cc1F
Activity (Erythrocyte): Toxic
MIC (Staphylococcus aureus [1]): 0.25 µg/mL (≈ 0.636 µM)

O=c1cc(C(F)(F)F)[nH]c2cc(C(F)(F)F)cc(N[C@H]3CC[C@H](C(F)(F)F)CC3)c12
MIC [2]: 0.125 µg/mL (≈ 0.28 µM)
Activity (Cell membrane [3]): Active
MIC (Enterococcus faecalis [4]): 0.125 µg/mL (≈ 0.28 µM)
MIC (Escherichia coli): > 128 µg/mL
MIC (Staphylococcus aureus [5]): 4 µg/mL
PPB [6]: 99.9%
MIC (Klebsiella pneumoniae): > 128 µg/mL
Activity (Cell membrane [7]): Active
MIC (Staphylococcus aureus [8]): 0.5 µg/mL (≈ 1.12 µM)
MBC (Staphylococcus aureus [9]): 4 µg/mL (≈ 8.96 µM)
Activity (Erythrocyte): Non-Toxic
Activity (Cell membrane [10]): Active
MIC (Staphylococcus aureus [11]): 0.125 µg/mL (≈ 0.28 µM)
MIC (Candida albicans): > 256 µg/mL
Activity (Vero [12]): Non-Toxic
MIC (Staphylococcus aureus [13]): < 0.06 µg/mL
MIC (Staphylococcus aureus [14]): 0.125 µg/mL (≈ 0.28 µM)
MIC (Enterobacter cloacae): > 128 µg/mL
MIC (Staphylococcus aureus [1]): 0.125 µg/mL (≈ 0.28 µM)
MIC [15]: 0.125 µg/mL (≈ 0.28 µM)
Activity (Cell membrane [16]): Active
MIC (Staphylococcus aureus [17]): 0.0625 µg/mL (≈ 0.14 µM)
MIC (Enterococcus faecium [18]): 0.25 µg/mL (≈ 0.56 µM)
MIC (Enterococcus faecalis [19]): 2 µg/mL (≈ 4.48 µM)
Activity (Vero [20]): 20%
MIC (Enterococcus faecium [21]): 0.25 µg/mL (≈ 0.56 µM)

O=c1cc(C(F)(F)F)[nH]c2cc(C(F)(F)F)cc(Nc3ccc(Cl)c(Cl)c3)c12
Activity (Erythrocyte): Non-Toxic
CC50 [22]: > 32 µg/mL
selectivity ratio [23]: > 500
MIC (Staphylococcus aureus [1]): < 0.0625 µg/mL

FC(F)(F)c1ccc2c(Nc3cccc(Cl)c3)cc(C(F)(F)F)nc2c1
MIC (Staphylococcus aureus [1]): 0.25 µg/mL (≈ 0.64 µM)

FC(F)(F)c1ccc(Nc2cc(N3CCOCC3)c3ccc(C(F)(F)F)cc3n2)nc1
MIC (Staphylococcus aureus [1]): 8 µg/mL (≈ 18.1 µM)

FC(F)(F)c1ccc2c(N3CCOCC3)cc(C(F)(F)F)nc2c1
MIC (Staphylococcus aureus [1]): > 32 µg/mL
